Data on one compound can be found in ChEMBL document CHEMBL5653605, “Reduced VEGF production, angiogenesis, and vascular regrowth contribute to the antitumor properties of dual mTORC1/mTORC2 inhibitors” (Cancer Res, 2011).

pIC50: −log10 of the molar value. The source made the active and inactive calls. Some results are limits rather than exact numbers.

Data set [1] has as its target Proline-rich AKT1 substrate 1 (Homo sapiens) (UniProt Q96B36). Briefly: Inhibition of PRAS40 phosphorylation at Ser 246 residue in serum deprived/insulin stimulated human OVCAR-3 cells harboring PTEN and wild type PI3K preincubated for 2 hrs followed by insulin stimulation and measured immediately by Western blot analysis. The class given is cell-based. The note with it: dose 0.001-10 µM.

Data set [2] deals with Pancreatic islet cell carcinoma. In words: Antitumor activity against pancreatic islet cell carcinoma in RIP-Tag2 mouse assessed as reduction in VEGF-B expression at 75 mg/kg, po bid administered via gavage and measured after 1 to 7 days by immunoprecipitation based densitometric analysis. It counts as functional, organism-based. The note with it: time 1-7 day. The gist of the method:
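VEGF in tumor lysates from treated RIP-Tag2 mice (9–10 weeks old at start; 75 mg/kg gavage BID or 20 mg/kg ip QD) measured with mouse angiogenesis antibody arrays, read as pixel density. 3–8 mice/group, SEM; ANOVA with Fisher PLSD.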

The target of data set [3] is RAC-alpha serine/threonine-protein kinase (Homo sapiens) (UniProt P31749). Briefly: Inhibition of AKT phosphorylation at Ser 473 site in serum deprived/insulin stimulated human OVCAR-3 cells harboring PTEN and wild type PI3K preincubated for 2 hrs followed by insulin stimulation and measured immediately by Western blot analysis. It counts as cell-based. The settings on record: dose 0.001-10 µM.

The target in data set [4] is DNA-dependent protein kinase catalytic subunit (Homo sapiens, UniProt P78527). Briefly: Inhibition of DNA-PK (unknown origin) assessed as reduction in phosphorylated RPA32 level by cell based assay.
Data set [5] can be described thus: Drug concentration in nu/nu CD-1 mouse plasma xenografted with human GEO cells at 75 mg/kg administered for 14 days and measured 1 hr post last dose. The class given is ADME, organism-based. In general terms: Xenograft models place foreign cells or tissue in a host animal.
Data set [6] concerns the target Vascular endothelial growth factor receptor 2 (Homo sapiens, UniProt P35968). In words: Inhibition of VEGFR2 phosphorylation (unknown origin) by cell based assay.
The subject of data set [7] is Pancreatic islet cell carcinoma. In words: Antitumor activity against pancreatic islet cell carcinoma in RIP-Tag2 mouse assessed as reduction in VEGF production by measuring reduction in fluorescence in entire tumor at 75 mg/kg, po bid administered via gavage and measured after 4 days by immunohistochemical staining based confocal microscopic analysis relative to control. The class given is functional. Also noted: scale not given: the % may be the effect or the level left. The note with it: time 4 day. The gist of the method: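 Treatment began in RIP-Tag2 mice at 9–10 weeks: 75 mg/kg gavage BID for 1, 4 or 7 days, or 20 mg/kg ip QD for 7 days; vehicle Labrifil or water. Tissue fixed by vascular perfusion and 60–80 µm sections stained for VEGF with CD31. VEGF fluorescence intensity measured over whole tumor, tumor cells, or tumor vessels. 3–8 mice/group; ANOVA, Fisher PLSD.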

Data set [8] shares this test system. Briefly: Additive antitumor activity in pancreatic islet cell carcinoma in RIP-Tag2 mouse assessed as induction of apoptosis by measuring increase in activated caspase-3 level at 100 mg/kg, po bid administered via gavage for 4 days in presence of OSI-930 by immunohistochemistry analysis relative to control. The note with it: time 4 day. It counts as functional.

Data set [9] shares this test system. In words: Antivascular activity against pancreatic islet cell carcinoma in RIP-Tag2 mouse assessed as reduction in CD31-positive tumor blood vessels at 75 mg/kg, po bid administered via gavage and measured after 1 to 4 days by immunohistochemical staining based fluorescence microscopic analysis. The settings on record: time 1-4 day. The class given is functional, organism-based.

The target of data set [10] is Phosphatidylinositol 4,5-bisphosphate 3-kinase catalytic subunit gamma isoform (Homo sapiens, UniProt P48736). Briefly: Inhibition of PI3Kgamma (unknown origin) at 3 uM by Ambit Kinomescan assay relative to control.
Data set [11] deals with mTORC2 (Homo sapiens, UniProt P42345). Briefly: Competitive inhibition of mTORC2 immunoprecipitated from human HeLa cells using His-tagged 4E-BP1 as substrate incubated for 30 mins in presence of ATP by chemiluminescence based ELISA. The gist of the method: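 Native mTORC1 or mTORC2 complex immunoprecipitated from HeLa lysates; kinase reaction run at 1 mM ATP.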
A general note: In an ELISA, binding on a coated surface is turned into a signal by an enzyme label.

Data set [12] relates to Pancreatic islet cell carcinoma. In words: Antivascular activity against pancreatic islet cell carcinoma in RIP-Tag2 mouse assessed as appearance of empty basement membrane sleeves at 75 mg/kg, po bid administered via gavage and measured after 7 days by immunohistochemical staining based fluorescence microscopic analysis. It counts as functional, organism-based. The note with it: time 7.0 day. The essentials: (§1)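 For 7 days, RIP-Tag2 mice, 9–10 weeks old, received 75 mg/kg gavage BID, 200 mg/kg gavage QD, or 20 mg/kg ip QD. Perfusion-fixed tumors cut at 60–80 µm and stained for CD31 and type IV collagen basement membrane. Vessel area density from fluorescence images with threshold 30–50; sprouts and empty basement membrane sleeves examined by confocal microscopy. 3–8 mice/group; ANOVA, Fisher PLSD.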

The test system is the same in data set [13]. Briefly: Antivascular activity in pancreatic islet cell carcinoma in RIP-Tag2 mouse assessed as suppression of tumor regrowth by measuring reduction in vessel density at 75 mg/kg, po bid administered via gavage pretreated with OSI-930 for 7 days at 200 mg/kg, po followed by compound administration and measured after 4 days (reference value: 18%). The note with it: time 4 day. The class given is functional. Set-up: scale not given: the % may be the effect or the level left. The gist of the method:
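10-week-old RIP-Tag2 mice given OSI-930 200 mg/kg QD by gavage for 7 days, then 75 mg/kg BID by gavage for 4 days. Mice fixed by vascular perfusion; 60–80 µm tumor sections immunostained for endothelial cells; vessel area density from fluorescence images at threshold 30–50. 3–8 mice per group; ANOVA with Fisher PLSD.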

Data set [14] relates to GEO. In words: Antitumor activity against human GEO cells xenografted in nu/nu CD-1 mouse assessed as slower tumor growth at 75 mg/kg administered twice a day for 14 days and measured twice weekly. It counts as functional, organism-based. The note with it: time 14.0 day.
The test system of data set [15] is OVCAR-3. In words: Inhibition of S6K at […] residues in serum deprived/insulin stimulated human OVCAR-3 cells harboring PTEN and wild type PI3K assessed as inhibition of s6 substrate phosphorylation at […] residue at 0.001 to 10 uM preincubated for 2 hrs followed by insulin stimulation and measured immediately by Western blot analysis. The settings on record: dose 0.001-10 µM. The class given is cell-based. For orientation: Immunoblotting shows a protein as a band on a membrane.

For data set [16], the target named is Serine/threonine-protein kinase mTOR (Homo sapiens, UniProt P42345). In words: Inhibition of mTOR (unknown origin) assessed as reduction in 4E-BP1 phosphorylation by cell based assay.
Data set [17] concerns the target Phosphatidylinositol 4,5-bisphosphate 3-kinase catalytic subunit alpha isoform (Homo sapiens, UniProt P42336). Briefly: Inhibition of PI3Kalpha (unknown origin) in presence of ATP by HTRF assay.
The subject of data set [18] is Pancreatic islet cell carcinoma. In words: Antivascular activity against pancreatic islet cell carcinoma in RIP-Tag2 mouse assessed as reduction in CD31-positive tumor blood vessels at 75 mg/kg, po bid administered via gavage and measured after 7 days by immunohistochemical staining based fluorescence microscopic analysis relative to control. The settings on record: time 7 day. Also noted: scale not given: the % may be the effect or the level left. It counts as functional. The essentials: as §1

The test system is the same in data set [19]. In words: Antitumor activity against pancreatic islet cell carcinoma in RIP-Tag2 mouse assessed as reduction in cell proliferation at 75 mg/kg, po bid administered via gavage and measured after 7 days by immunohistochemistry analysis. It counts as functional, organism-based. The note with it: time 7.0 day. The gist of the method:
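RIP-Tag2 mice aged 9–10 weeks dosed by gavage BID for 7 days; vehicle Labrifil or water. Mice fixed by vascular perfusion, tumors cut into 60–80 µm sections. Proliferating cells stained for phospho-histone H3 and apoptotic cells for activated caspase-3. Sections imaged by fluorescence/confocal microscopy. Body weight checked daily, fluids given if loss exceeded 10%. 3–8 mice per group, SEM, ANOVA with Fisher PLSD.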

For data set [20] the test system is unchanged. In words: Additive antitumor activity in pancreatic islet cell carcinoma in RIP-Tag2 mouse assessed as reduction in proliferation by measuring reduction in phospho-histone H3 level at 100 mg/kg, po bid administered via gavage for 4 days in presence of OSI-930 by immunohistochemistry analysis. The class given is functional, organism-based. The note with it: time 4.0 day.

Chain of Phosphatidylinositol 4,5-bisphosphate 3-kinase catalytic subunit gamma isoform (P48736 whole entry, looked up, canonical isoform): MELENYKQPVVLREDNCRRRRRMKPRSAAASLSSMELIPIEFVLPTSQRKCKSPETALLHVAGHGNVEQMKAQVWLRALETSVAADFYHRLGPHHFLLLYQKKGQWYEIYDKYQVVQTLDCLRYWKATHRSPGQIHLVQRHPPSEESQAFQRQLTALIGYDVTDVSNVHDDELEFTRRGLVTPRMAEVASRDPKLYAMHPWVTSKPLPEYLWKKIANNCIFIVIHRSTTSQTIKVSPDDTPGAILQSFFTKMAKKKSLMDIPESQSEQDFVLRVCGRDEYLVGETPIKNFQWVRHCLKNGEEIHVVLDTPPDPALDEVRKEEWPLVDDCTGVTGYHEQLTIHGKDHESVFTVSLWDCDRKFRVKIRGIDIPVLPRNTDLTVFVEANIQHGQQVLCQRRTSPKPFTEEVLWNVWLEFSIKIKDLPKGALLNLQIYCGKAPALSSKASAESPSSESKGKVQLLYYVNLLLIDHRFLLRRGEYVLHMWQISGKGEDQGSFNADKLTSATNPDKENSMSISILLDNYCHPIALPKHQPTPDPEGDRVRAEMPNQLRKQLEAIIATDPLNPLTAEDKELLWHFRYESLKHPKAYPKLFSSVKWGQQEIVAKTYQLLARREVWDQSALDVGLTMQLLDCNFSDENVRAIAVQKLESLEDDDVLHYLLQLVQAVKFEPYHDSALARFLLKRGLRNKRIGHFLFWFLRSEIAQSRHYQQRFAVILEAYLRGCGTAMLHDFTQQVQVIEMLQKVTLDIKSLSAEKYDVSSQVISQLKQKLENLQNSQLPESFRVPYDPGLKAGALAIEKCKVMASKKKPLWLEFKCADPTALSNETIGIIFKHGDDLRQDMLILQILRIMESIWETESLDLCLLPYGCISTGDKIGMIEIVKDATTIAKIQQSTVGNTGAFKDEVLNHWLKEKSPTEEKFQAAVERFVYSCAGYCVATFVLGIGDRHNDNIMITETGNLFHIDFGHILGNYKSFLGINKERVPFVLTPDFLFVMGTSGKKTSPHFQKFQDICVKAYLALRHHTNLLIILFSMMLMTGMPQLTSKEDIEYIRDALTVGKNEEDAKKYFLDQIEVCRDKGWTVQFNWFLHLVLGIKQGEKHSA
Chain of Phosphatidylinositol 4,5-bisphosphate 3-kinase catalytic subunit alpha isoform (P42336 whole entry, canonical isoform): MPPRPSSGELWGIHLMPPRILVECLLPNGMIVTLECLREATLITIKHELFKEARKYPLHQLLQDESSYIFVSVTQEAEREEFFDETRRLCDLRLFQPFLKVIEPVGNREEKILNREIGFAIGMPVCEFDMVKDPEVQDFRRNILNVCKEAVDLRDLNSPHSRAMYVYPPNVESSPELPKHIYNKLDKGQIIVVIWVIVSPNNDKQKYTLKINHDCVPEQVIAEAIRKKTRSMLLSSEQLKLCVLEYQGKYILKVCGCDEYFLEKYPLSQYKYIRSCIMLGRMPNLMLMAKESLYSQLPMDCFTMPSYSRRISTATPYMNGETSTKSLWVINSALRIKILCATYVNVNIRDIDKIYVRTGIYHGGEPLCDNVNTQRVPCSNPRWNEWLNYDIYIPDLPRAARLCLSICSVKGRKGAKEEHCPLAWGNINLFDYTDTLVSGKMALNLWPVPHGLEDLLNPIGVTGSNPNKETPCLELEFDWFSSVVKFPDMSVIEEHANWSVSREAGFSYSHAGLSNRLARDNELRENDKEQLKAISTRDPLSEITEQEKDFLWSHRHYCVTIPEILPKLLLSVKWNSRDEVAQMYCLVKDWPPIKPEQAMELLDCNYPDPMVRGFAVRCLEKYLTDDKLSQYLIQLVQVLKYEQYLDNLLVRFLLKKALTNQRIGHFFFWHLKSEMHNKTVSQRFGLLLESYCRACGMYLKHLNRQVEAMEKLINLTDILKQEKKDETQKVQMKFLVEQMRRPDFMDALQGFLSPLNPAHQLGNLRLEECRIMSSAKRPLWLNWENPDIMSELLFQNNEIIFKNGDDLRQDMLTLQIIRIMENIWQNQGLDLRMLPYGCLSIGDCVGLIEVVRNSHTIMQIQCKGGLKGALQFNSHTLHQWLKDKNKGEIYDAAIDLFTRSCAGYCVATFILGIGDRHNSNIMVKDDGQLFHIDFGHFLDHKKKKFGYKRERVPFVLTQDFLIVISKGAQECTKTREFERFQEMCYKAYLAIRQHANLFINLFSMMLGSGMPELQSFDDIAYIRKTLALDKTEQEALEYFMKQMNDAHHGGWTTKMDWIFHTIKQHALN
Chain of Vascular endothelial growth factor receptor 2 (P35968 whole entry): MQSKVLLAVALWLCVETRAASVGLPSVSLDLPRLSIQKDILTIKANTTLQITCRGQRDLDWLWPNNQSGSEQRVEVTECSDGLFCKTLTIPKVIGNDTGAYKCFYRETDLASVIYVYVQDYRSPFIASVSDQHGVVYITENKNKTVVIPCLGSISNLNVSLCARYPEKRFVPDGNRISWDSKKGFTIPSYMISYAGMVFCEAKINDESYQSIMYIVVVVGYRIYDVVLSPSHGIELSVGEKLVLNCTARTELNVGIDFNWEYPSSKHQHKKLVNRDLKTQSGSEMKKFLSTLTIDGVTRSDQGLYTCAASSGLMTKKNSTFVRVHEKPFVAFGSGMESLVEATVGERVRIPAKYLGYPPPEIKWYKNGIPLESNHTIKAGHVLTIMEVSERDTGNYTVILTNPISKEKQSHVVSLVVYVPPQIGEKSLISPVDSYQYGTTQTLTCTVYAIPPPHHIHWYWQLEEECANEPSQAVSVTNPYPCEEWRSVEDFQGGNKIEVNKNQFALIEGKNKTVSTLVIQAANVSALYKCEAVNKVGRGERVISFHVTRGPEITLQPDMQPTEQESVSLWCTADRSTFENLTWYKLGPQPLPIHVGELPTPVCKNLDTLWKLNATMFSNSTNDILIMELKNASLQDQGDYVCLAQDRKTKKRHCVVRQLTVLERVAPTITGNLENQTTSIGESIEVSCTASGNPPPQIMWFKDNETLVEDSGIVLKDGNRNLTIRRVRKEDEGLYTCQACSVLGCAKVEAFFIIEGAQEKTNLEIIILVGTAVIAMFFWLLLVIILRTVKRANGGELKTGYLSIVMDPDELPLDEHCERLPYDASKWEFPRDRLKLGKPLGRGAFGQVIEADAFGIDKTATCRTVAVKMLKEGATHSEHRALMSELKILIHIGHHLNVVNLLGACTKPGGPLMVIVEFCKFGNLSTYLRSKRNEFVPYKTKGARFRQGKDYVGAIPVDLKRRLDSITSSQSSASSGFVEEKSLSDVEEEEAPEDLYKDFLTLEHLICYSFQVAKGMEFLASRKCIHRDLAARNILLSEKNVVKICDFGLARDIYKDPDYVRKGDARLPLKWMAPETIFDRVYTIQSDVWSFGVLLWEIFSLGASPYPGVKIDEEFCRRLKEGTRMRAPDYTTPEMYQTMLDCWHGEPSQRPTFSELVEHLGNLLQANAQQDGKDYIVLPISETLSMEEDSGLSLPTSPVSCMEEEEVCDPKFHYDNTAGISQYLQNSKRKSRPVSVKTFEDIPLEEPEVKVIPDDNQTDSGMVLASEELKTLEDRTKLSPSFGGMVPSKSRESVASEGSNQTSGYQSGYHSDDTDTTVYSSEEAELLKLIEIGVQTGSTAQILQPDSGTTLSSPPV
Chain of RAC-alpha serine/threonine-protein kinase (Homo sapiens) (P31749 whole entry): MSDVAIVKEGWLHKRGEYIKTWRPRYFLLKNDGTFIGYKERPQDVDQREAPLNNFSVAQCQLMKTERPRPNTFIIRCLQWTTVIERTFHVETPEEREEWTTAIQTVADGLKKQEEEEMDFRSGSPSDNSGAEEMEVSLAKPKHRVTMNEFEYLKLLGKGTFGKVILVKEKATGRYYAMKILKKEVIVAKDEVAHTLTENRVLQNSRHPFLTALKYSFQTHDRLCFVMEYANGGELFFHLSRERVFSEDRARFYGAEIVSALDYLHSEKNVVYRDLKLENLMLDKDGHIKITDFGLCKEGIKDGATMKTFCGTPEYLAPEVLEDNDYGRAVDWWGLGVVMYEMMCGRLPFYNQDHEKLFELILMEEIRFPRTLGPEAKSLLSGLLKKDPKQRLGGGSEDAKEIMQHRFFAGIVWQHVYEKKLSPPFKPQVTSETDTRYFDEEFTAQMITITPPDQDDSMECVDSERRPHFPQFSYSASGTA

For `Nc1nccn2c1c(-c1cc3cccc(Cl)c3[nH]1)nc2[C@H]1CC[C@H](C(=O)O)CC1`, the figures for the inhibition result in data set [1], in data set [3] and in data set [10] were “Dose-Dependent Effect”, “Dose-Dependent Effect” and over 90%, respectively. The outcome in data set [2], in data set [9] and in data set [12] was inactive. In addition, the pIC50 in data set [4] was under 4.40; in [6], under 4.40; in data set [11], 8.15; in data set [16], 5.96; in data set [17], 6.72. Further, the concentration at 337 h in data set [5] is 25.6 µM. For the same compound, the Activity in data set [7] stood at 48%; in [8] it was 700%; in data set [13], 40%; in [18] it was 23%. The outcome in data set [14], in data set [19] and in [20] was Active. In data set [15], the inhibition entry is “Active”.

Usually inhibition stands for the relative decrease from the control value, in per cent. A word on the pIC50: it is −log10 of the IC50, conventionally taken in molar units.
